Measurements published in ChEMBL document CHEMBL1932993, “Synthesis and cytotoxicity of O,O'-dialkyl {[2-(substituted phenoxy)acetamido](substituted phenyl)methyl}phosphonates” (Eur J Med Chem, 2012).

Tests used:
KB = assay: Cytotoxicity against human KB cells after 72 hrs ny MTT assay; assay type: functional, cell-based
Outline: (§1)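 Cells grown in RPMI 1640 with 10% fetal calf serum and seeded at 2 × 10^4/mL. They were held 12 h at 37 °C in 5% CO2, then exposed to compound for 3 days at 37 °C. MTT formazan was dissolved and absorbance read at 570 nm. IC50 is the concentration giving 50% growth inhibition versus untreated controls. At least 3 independent experiments.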

[1] = Cytotoxicity against human CNE2 cells after 72 hrs ny MTT assay; assay type: functional, cell-based; conditions: CNE-2, 72 h; outline: as §1

Compound	IC50 (KB)	IC50 [1]
CCCCOP(=O)(OCCCC)C(NC(=O)COc1ccccc1Cl)c1ccccc1 (centres undefined)	15.8 µM	11.4 µM
COc1ccc(C(NC(=O)COc2ccc(Cl)cc2Cl)P(=O)(OC)OC)cc1 (centres undefined)	> 50 µM	> 50 µM
CCCCOP(=O)(OCCCC)C(NC(=O)COc1cccc(C)c1C)c1ccc(OC)cc1 (centres undefined)	7.1 µM	20.7 µM
CCCOP(=O)(OCCC)C(NC(=O)COc1ccc(Cl)cc1)c1ccccc1 (centres undefined)	23 µM	42.9 µM
CCOP(=O)(OCC)C(NC(=O)COc1cccc(C(F)(F)F)c1)c1ccc(OC)cc1 (centres undefined)	> 50 µM	> 50 µM
CCCCOP(=O)(OCCCC)C(NC(=O)COc1ccccc1Cl)c1ccc(OC)cc1 (centres undefined)	14.5 µM	13.4 µM
O=c1[nH]cc(F)c(=O)[nH]1 [FLUOROURACIL]	9 µM	13.5 µM
CCCCOP(=O)(OCCCC)C(NC(=O)COc1cccc(C)c1C)c1ccccc1 (centres undefined)	18.2 µM	25.1 µM
CCCOP(=O)(OCCC)C(NC(=O)COc1cccc(C(F)(F)F)c1)c1ccc(OC)cc1 (centres undefined)	19.8 µM	38.5 µM
CCOP(=O)(OCC)C(NC(=O)COc1ccc(Cl)cc1)c1ccc(OC)cc1 (centres undefined)	> 50 µM	> 50 µM
CCOP(=O)(OCC)C(NC(=O)COc1ccc(Cl)cc1C)c1ccc(OC)cc1 (centres undefined)	> 50 µM	> 50 µM
CCOP(=O)(OCC)C(NC(=O)COc1ccc([N+](=O)[O-])cc1)c1ccc(OC)cc1 (centres undefined)	> 50 µM	> 50 µM
COP(=O)(OC)C(NC(=O)COc1ccc(Cl)cc1Cl)c1ccccc1 (centres undefined)	> 50 µM	> 50 µM
CCCCOP(=O)(OCCCC)C(NC(=O)COc1ccc(Cl)c(C)c1)c1ccccc1 (centres undefined)	18.1 µM	43 µM
CCCCOP(=O)(OCCCC)C(NC(=O)COc1ccc(F)cc1Cl)c1ccccc1 (centres undefined)	12.3 µM	13.1 µM
CCCCOP(=O)(OCCCC)C(NC(=O)COc1ccc(Cl)cc1Cl)c1ccccc1 (centres undefined)	17.8 µM	13.8 µM
COP(=O)(OC)C(NC(=O)COc1ccc(Cl)cc1Cl)c1ccc(C)cc1 (centres undefined)	> 50 µM	> 50 µM
CCOP(=O)(OCC)C(NC(=O)COc1ccc(Cl)cc1Cl)c1ccc(OC)cc1 (centres undefined)	> 50 µM	> 50 µM
COP(=O)(OC)C(NC(=O)COc1ccc(Cl)c(C)c1)c1ccc(C)cc1 (centres undefined)	> 50 µM	> 50 µM
CCCCOP(=O)(OCCCC)C(NC(=O)COc1ccc(OC)cc1)c1ccccc1 (centres undefined)	25.5 µM	41.2 µM
CCCOP(=O)(OCCC)C(NC(=O)COc1cccc(C(F)(F)F)c1)c1ccccc1 (centres undefined)	21.6 µM	41.8 µM
CCCOP(=O)(OCCC)C(NC(=O)COc1ccc(Cl)cc1Cl)c1ccc(OC)cc1 (centres undefined)	17.4 µM	27.2 µM
CCCOP(=O)(OCCC)C(NC(=O)COc1ccc(Cl)cc1Cl)c1ccccc1 (centres undefined)	16 µM	26 µM
CCCCOP(=O)(OCCCC)C(NC(=O)COc1ccc(Cl)cc1C)c1ccccc1 (centres undefined)	12.3 µM	19.9 µM
CCCCOP(=O)(OCCCC)C(NC(=O)COc1ccc(C(C)(C)C)cc1)c1ccc(OC)cc1 (centres undefined)	13.3 µM	31.1 µM
COc1ccc(C(NC(=O)COc2cccc(C)c2C)P(=O)(OC)OC)cc1 (centres undefined)	> 50 µM	> 50 µM
CCCCOP(=O)(OCCCC)C(NC(=O)COc1cc(Cl)c(Cl)cc1Cl)c1ccccc1 (centres undefined)	15.9 µM	> 50 µM
